Measurements gathered from unrelated publications.
Protocols differ between the studies behind these lines. pIC50: −log10 of the molar value.
Cell line: MDA-MB-231

SMILES	test	conditions	pIC50
COc1ccc(Br)cc1/C=C/C(=O)c1ccc(NC(C)=O)cc1	cell growth or viability, MTT	48 h	5.52
c1ccc2[nH]c(-c3ccc4c(c3)OCO4)nc2c1	cell growth or viability, MTT	48 h	< 4.00
[Na+].[Na+].[Na+].[O]=[V]([O-])([O-])[O-]	cell migration, inhibitor	–	5.25
Oc1ccccc1-c1ccc2ncnc(Nc3cccc(C(F)(F)F)c3)c2c1	cell growth or viability, MTT	24 h	5.07
COc1cc(-c2nc(C(=O)Nc3nnc(-c4cc5ccccc5n4C)s3)cc3c2[nH]c2ccccc23)cc(OC)c1OC	cell growth or viability, MTT	72 h	5.14
C[C@H]1O[C@@H](n2cc(F)c(=O)[nH]c2=O)[C@H](O)[C@@H]1O	cell growth or viability, CCK-8	48 h	< 4.30
COc1cccc2c1C(=O)c1c(O)c3c(c(O)c1C2=O)C[C@@](O)(C(=O)CO)C[C@@H]3O[C@H]1C[C@H](N)[C@H](O)[C@H](C)O1	cell growth or viability, MTT	–	5.17
CN(C)c1ccc2cc(C(=O)N[C@@H](CCCNC(=N)CCl)C(=O)NCc3ccccc3)ccc2c1	cell growth or viability	48 h	5.15
CC(=O)O[C@H]1C(=O)[C@@]2(C)[C@H]([C@H](OC(=O)c3ccccc3)[C@]3(O)C[C@H](OC(=O)[C@H](O)[C@@H](NC(=O)c4ccccc4)c4ccccc4)C(C)=C1C3(C)C)[C@]1(OC(C)=O)CO[C@@H]1C[C@@H]2O	cell growth or viability, MTT	48 h	5.86
O=C(Nc1nnc(-c2cc3ccccc3[nH]2)s1)c1cc2c([nH]c3ccccc32)c(-c2ccccc2)n1	cell growth or viability, MTT	72 h	5.40
O=[N+]([O-])c1ccc(-c2nc3ccccc3[nH]2)cc1	cell growth or viability, MTT	48 h	4.57
CC(C)=CCc1c(O)c(CC=C(C)C)c2oc3c(O)ccc(O)c3c(=O)c2c1O	cell growth or viability	48 h	4.77
COc1cccc2c1C(=O)c1c(O)c3c(c(O)c1C2=O)C[C@@](O)(C(=O)CO)C[C@@H]3O[C@H]1C[C@H](N)[C@H](O)[C@H](C)O1	cell growth or viability, resazurin	72 h	6.42
Cc1ccc2nc(-c3ccc(Cl)c(Cl)c3)[nH]c2c1	cell growth or viability, MTT	48 h	4.22
O=C(C=C[c-]1cccc1)c1sccc1Br.[Fe+2].c1cc[cH-]c1	cell growth or viability, MTT	72 h	5.18
Cc1ccc2nc(-c3ccc([N+](=O)[O-])cc3)n(Cc3ccccc3)c2c1	cell growth or viability, MTT	–	5.09
COc1cc(/C=C2\SC(=O)NC2=O)ccc1OCc1ccc(Cl)cc1Cl	cell growth or viability, MTT	48 h	4.59

SMILES	test	conditions	pIC50
Nc1ccn([C@@H]2O[C@H](CO)[C@@H](O)C2(F)F)c(=O)n1	cell growth or viability, resazurin	72 h	5.35
Cc1nc(Nc2ncc(C(=O)Nc3c(C)cccc3Cl)s2)cc(N2CCN(CCO)CC2)n1	cell growth or viability, MTT	24 h	4.60
O=C(CSc1nc2ccc(N=Cc3ccc(Sc4nnnn4-c4ccccc4)o3)cc2s1)N1CCOCC1	cell growth or viability, MTT	72 h	4.31
CC(C)[C@H](N)c1nc2cc(-c3ccncc3F)sc2c(=O)[nH]1	cell growth or viability, MTT	–	5.92
Oc1cccc(-c2ccc3ncnc(Nc4cccc(C(F)(F)F)c4)c3c2)c1	cell growth or viability, MTT	24 h	4.85
COc1cc(Nc2nccc(-c3cnn4nc(OC)ccc34)n2)cc(C(F)(F)F)c1	cell growth or viability, ATP luminescence	–	5.74
COc1ccc(/C=C/C(=O)c2cc(Br)ccc(=O)c2O)cc1	cell growth or viability, MTT	72 h	4.58
O=C(Nc1nnc(-c2cc3ccccc3[nH]2)s1)c1cc2c([nH]c3ccccc32)c(-c2ccc(Cl)cc2)n1	cell growth or viability, MTT	72 h	5.35
CCCCCCCCCCCC(=O)Oc1c(C)c(O)c(C(=O)/C=C/c2ccccc2)c(OC)c1C	cell growth or viability, SRB	72 h	< 4.30
CSc1ccc(-c2nc3ccc(C)cc3n2Cc2ccccc2)cc1	cell growth or viability, MTT	–	4.66
O=Cc1ccc(-c2ccc3ncnc(Nc4cccc(C(F)(F)F)c4)c3c2)cc1	cell growth or viability, MTT	24 h	5.06
C[C@@H]1C[C@H](c2cccc(F)c2)c2c(cc3ccccn23)C(=O)O1 (racemic)	cell growth or viability, resazurin	72 h	4.10
CCOc1ccc(-c2nc3ccccc3n2Cc2ccccc2)cc1	cell growth or viability, MTT	–	4.68
COc1cccc([C@@H]2C[C@@H](C)OC(=O)c3cc4ccccn4c32)c1 (racemic)	cell growth or viability, resazurin	72 h	4.28
Cc1ccc2nc(-c3c(F)cccc3Cl)[nH]c2c1	cell growth or viability, MTT	48 h	4.46
Oc1ccc(-c2ccc3ncnc(Nc4cccc(C(F)(F)F)c4)c3c2)cc1	cell growth or viability, MTT	24 h	5.40
C[C@@H]1C[C@H](c2ccc(Br)cc2)c2c(cc3ccccn23)C(=O)O1 (racemic)	cell growth or viability, resazurin	72 h	4.78
